This note sets out measurements from PubChem BioAssay.

Assay [1] is described as follows: inhibitors of TNFa-induced NFkB p65 translocation, primary screen, imaging, HUVEC, MLSMR starter and 10KST1 sets (AID 438;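 active = inhibition above 20% together with a positive visual image hit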;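 note: compound added about 3h40 before a 20 min TNFalpha stimulation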;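 for inhibition: signal is the nuclear over cytoplasmic p65 intensity ratio per well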). The conditions noted are these: HUVEC TNFa-induced p65 nuclear translocation; cell count: measured here: nuclei count (cytotoxicity indicator), at 2.08 µM; inhibition: at 2 µM, stronger effect = higher value, 0% TNFa-plus-vehicle, 100% no-TNFa wells.
Assay [2] is described as follows: reduction of polyQ htt aggregates in cells – imaging, exon1htt(103Q)mCFP cells, high-content imaging, primary screen (AID 483).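 For nuclei count: percent of the per-plate median nuclei count of sample wells.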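 Note: compound exposure lasted 3 days before fixation.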 The following applies: exon1htt(103Q)mCFP cell line, aggregate imaging, at 2 µM; inhibition of aggregation: stronger effect = higher value; nuclei count: measured here: cell count, toxicity.
Assay [3] can be described thus: endothelial E-selectin expression blockers – imaging, HUVEC, immunofluorescence, MLSMR starter and 10KST1 sets, primary screen (AID 487;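 active = visually confirmed hit in the image check and inhibition above 20%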;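 for inhibition: signal is fraction of cell area covered by stained E-selectin grains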;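 for nuclei count: 100% = median nuclei count of all wells on the same plate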). The following applies: HUVEC TNFalpha-induced E-selectin immunofluorescence imaging, at 2 µM; inhibition: stronger effect = higher value; nuclei count: measured here: cell number, toxicity.
Assay [4] has as its target Voltage-gated potassium channel subunit beta-2 (Rattus norvegicus) (UniProt P62483). In words: inhibitors of rat Kvbeta2 reductase activity – biochemical, NADPH fluorescence, primary screen (AID 622;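 active = fluorescence slope higher than the sample average by over 3 SD, cut at about -0.22 in these data, passing the limit was not always enough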;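 note: slope of raw intensity against log time taken from 70 to 1610 s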). The following applies: recombinant KvBeta, 4-cyanobenzaldehyde reduction, at 10 µM, stronger effect = higher value.
The target is the same in assay [5]. In words: enhancers of rat Kvbeta2 NADPH turnover – biochemical, NADPH fluorescence, primary screen (AID 623;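 active = NADPH fluorescence slope more negative than the mean of all samples by about 3 SD, 99.7% confidence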;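 note: fluorescence intensity change per second fitted from 20 to 320 s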). The conditions noted are these: Recombinant KvBeta, NADPH fluorescence decrease slope, 10 min; at 10 µM; stronger effect = lower value.
For assay [6], the target named is Muscarinic acetylcholine receptor M4 (Homo sapiens) (UniProt P08173). In words: M4-linked GIRK flux change, two-sided – cell-based, HEK293 M4/GIRK, thallium flux, BTC-AM, M4 allosteric agonist project, primary screen (AID 625;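 active = fluorescence slope after compound addition differing from the mean of all tested samples at 99.7% confidence, mostly higher but some lower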;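 note: thallium influx through GIRK channels coupled to M4 in HEK293 cells with BTC-AM dye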). The conditions noted are these: at 10 µM, actives lie on both sides. In a few lines: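 Material: HEK293 cells with M4 receptor and GIRK channels; Times: cells overnight at 37 °C, BTC-AM loading 1 h, reads 2 min total; Technique: kinetic BTC-AM fluorescence sampled at 1 Hz, 10 s pre-addition baseline; Read-out basis: slope over 15–24 s of trace normalized to starting intensity; Controls: carbachol positive, DMSO negative.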
Sequence of Muscarinic acetylcholine receptor M4 (Homo sapiens) (P08173 whole entry, looked up): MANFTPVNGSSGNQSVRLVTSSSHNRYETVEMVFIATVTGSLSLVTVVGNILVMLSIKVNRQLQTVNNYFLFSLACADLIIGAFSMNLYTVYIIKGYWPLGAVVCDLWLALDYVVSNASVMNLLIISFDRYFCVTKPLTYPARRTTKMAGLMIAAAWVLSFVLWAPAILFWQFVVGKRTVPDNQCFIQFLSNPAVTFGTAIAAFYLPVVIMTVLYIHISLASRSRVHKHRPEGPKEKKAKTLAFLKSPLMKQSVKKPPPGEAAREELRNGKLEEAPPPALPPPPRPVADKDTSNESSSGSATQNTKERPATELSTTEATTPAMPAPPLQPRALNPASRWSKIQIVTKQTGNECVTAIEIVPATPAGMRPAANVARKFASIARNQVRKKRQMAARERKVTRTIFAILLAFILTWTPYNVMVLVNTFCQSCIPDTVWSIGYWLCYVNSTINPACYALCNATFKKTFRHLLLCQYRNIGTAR

The nature of assay [7]: blockers of RIG-like receptor reporter activation – cell-based, Sendai virus stimulus, luciferase, 10K MLSCN set, TLR/RLR signaling modifier project, primary screen (AID 602276;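 active = inhibition at or above 50% at 10 µM; inactive = inhibition below 50%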;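 note: firefly luciferase from ISG56 promoter only with Renilla not read in this screen; 0% = Sendai virus plus DMSO and 100% = medium plus DMSO without virus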). The following applies: HEK293 RL24 IRF3 luciferase reporter, at 10 µM, stronger effect = higher value.
Assay [8] is described as follows: TLR3 IRF3 reporter activation blockers – cell-based, poly I:C stimulus, luciferase, 10K MLSCN set, primary screen (AID 602277;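 active = inhibition of the reporter signal at or above 50%; inactive = inhibition below 50%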). The following applies: HEK293-TLR3 RL24 IRF3 luciferase reporter, at 10 µM, stronger effect = higher value. Background: A reporter such as luciferase makes a cellular process visible.

Each structure is given as a SMILES string. Active and inactive are the calls of the source.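 Rule for the calls, unless noted: active = visual image review flags a hit and inhibition of aggregation exceeds 20%; inconclusive = visual hit but inhibition at or below 20%; inactive = no hit on visual image review.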

Sequence of Voltage-gated potassium channel subunit beta-2 (Rattus norvegicus) (P62483 whole entry, looked up): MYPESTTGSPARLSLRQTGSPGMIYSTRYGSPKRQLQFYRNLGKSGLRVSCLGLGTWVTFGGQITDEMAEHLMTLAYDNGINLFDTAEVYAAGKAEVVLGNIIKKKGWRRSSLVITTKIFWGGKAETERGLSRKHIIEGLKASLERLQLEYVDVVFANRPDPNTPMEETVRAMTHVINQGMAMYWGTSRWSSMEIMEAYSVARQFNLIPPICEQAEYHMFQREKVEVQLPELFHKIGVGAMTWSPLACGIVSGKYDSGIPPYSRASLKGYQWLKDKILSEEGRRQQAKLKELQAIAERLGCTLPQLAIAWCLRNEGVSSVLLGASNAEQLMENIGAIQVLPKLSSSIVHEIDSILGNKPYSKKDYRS

One may read the inhibition as the relative decrease from the control value, in per cent. On to `COc1ccc(N2C(=O)C(Cl)=C(Nc3c(C)n(C)n(-c4ccccc4)c3=O)C2=O)cc1`, for which, in assay [1], the cell count came out at 607. Besides, the inhibition in assay [1] is -22.9% (inactive); in assay [3], -23.5% (inactive); in assay [7], 7.07% (inactive); in assay [8], 12.3% (inactive). Also, the inhibition of aggregation in assay [2] was -20.7% (inactive). The nuclei count in assay [2] turned out to be 95.1%; in assay [3], 102%. The fluorescence slope was -0.449 (inactive) in assay [4] and 0.00622 (inactive) in assay [6]. For the same compound, the NADPH fluorescence slope in assay [5] was 3.3e-05 (inactive).

As to `O=C1CC(c2ccc(S(=O)(=O)N3CCN(c4ccccc4)CC3)cc2)CN1` (centres undefined), the cell count in assay [1] worked out at 426. The inhibition was 0.3% (inactive) in assay [1], 75.6% (active) in assay [3], 5.45% (inactive) in assay [7] and 14.5% (inactive) in assay [8]. Also, the inhibition of aggregation in assay [2] is 7.2% (inactive). Further, the nuclei count worked out at 102% in assay [2] and 44.2% in assay [3]. Also, the fluorescence slope in assay [4] was -0.289 (inactive); in assay [6], 0.00584 (inactive). Also, the NADPH fluorescence slope in assay [5] is -4.6e-05 (inactive).

For `Cc1cc(C)nc(N2CCCC(C(=O)Nc3nc4ccc(S(C)(=O)=O)cc4s3)C2)n1` (centres undefined), the cell count in assay [1] worked out at 599. The inhibition in assay [1] was 1.8% (inactive); in assay [3] it was 6.8% (inactive); in assay [7] it was 12% (inactive); in assay [8], 11.5% (inactive). Further, in assay [2], the inhibition of aggregation was 2.6% (inactive). For the same compound, the results for the nuclei count in assay [2] and in assay [3] were 117% and 107%, respectively. Also, the fluorescence slope in assay [4] is -0.459 (inactive); in assay [6], 0.00564 (inactive). Moreover, the NADPH fluorescence slope in assay [5] was 9.7e-05 (inactive).

In the case of `COCCCNS(=O)(=O)c1ccc2c(c1)CCN2C(C)=O`, in assay [1], the cell count came out at 416. The inhibition was 0.3% (inactive) in assay [1], -31.6% (inactive) in assay [3], 15.1% (inactive) in assay [7] and 15% (inactive) in assay [8]. Besides, in assay [2], the inhibition of aggregation was -9.3% (inactive). The figures for the nuclei count in assay [2] and in assay [3] were 125% and 139%, respectively. Also, the fluorescence slope in assay [4] was -0.578 (inactive); in assay [6], 0.00611 (inactive). The NADPH fluorescence slope in assay [5] was 1.1e-05 (inactive).

Take `CC(O)c1nc2ccccc2n1C1CCCCC1` (centres undefined): the cell count in assay [1] was determined as 631. The inhibition in assay [1] was -19.6% (inactive); in assay [3], -16.4% (inactive); in assay [7], 20.2% (inactive); in assay [8] it was 24.7% (inactive). Also, the inhibition of aggregation in assay [2] was -4.7% (inactive). Moreover, the nuclei count was 99.7% in assay [2] and 111% in assay [3]. The fluorescence slope was -0.585 (inactive) in assay [4] and 0.00511 (inactive) in assay [6]. In assay [5], the NADPH fluorescence slope is 4.8e-06 (inactive).

For `CC(=O)N1CCC2(CC1)CC(=O)c1cc(OCC(=O)NCc3ccc(C)cc3)ccc1O2`, the cell count in assay [1] was found to be 314. The inhibition in assay [1] was -4.7% (inactive); in assay [3], -5% (inactive); in assay [7] it was 6.64% (inactive); in assay [8], 5.97% (inactive). Also, the inhibition of aggregation in assay [2] was 2.5% (inactive). The figures for the nuclei count in assay [2] and in assay [3] were 78.3% and 119%, respectively. In addition, the fluorescence slope in assay [4] is -0.0682 (inactive); in assay [6], 0.00521 (inactive). Further, in assay [5], the NADPH fluorescence slope is -3.2e-06 (inactive).

In the case of `CCCc1cn(S(=O)(=O)c2ccc(OC)cc2OC)nc1N`, the cell count in assay [1] was 364. Moreover, the inhibition was -8.7% (inactive) in assay [1], -38.9% (inactive) in assay [3], -0.283% (inactive) in assay [7] and 5.1% (inactive) in assay [8]. In assay [2], the inhibition of aggregation was 7.3% (inactive). Also, the nuclei count in assay [2] was determined as 100%; in assay [3], 119%. The fluorescence slope in assay [4] was -0.537 (inactive); in assay [6] it was 0.00411 (inactive). The NADPH fluorescence slope in assay [5] is -3.9e-05 (inactive).

Consider `CCOC(=O)CNc1ccc2c(c1)OCO2`, for which the cell count in assay [1] is 368. The inhibition is -7.7% (inactive) in assay [1], -105% (inactive) in assay [3], 8.79% (inactive) in assay [7] and 12.5% (inactive) in assay [8]. Also, the inhibition of aggregation in assay [2] is 8.3% (inactive). The nuclei count was 99.8% in assay [2] and 118% in assay [3]. The fluorescence slope in assay [4] is -0.488 (inactive); in assay [6], 0.00399 (inactive). Also, the NADPH fluorescence slope in assay [5] is -0.000182 (inactive).

In the case of `Cc1cc(/C=N/n2cnnc2)c(C)n1-c1ccc(Cl)cc1Cl`, the cell count in assay [1] stood at 485. Besides, the inhibition was 7.6% (inactive) in assay [1], -275% (inactive) in assay [3], 17.2% (inactive) in assay [7] and 16.7% (inactive) in assay [8]. The inhibition of aggregation in assay [2] was -10.2% (inactive). For the same compound, the nuclei count in assay [2] came out at 94.2%; in assay [3], 135%. The fluorescence slope in assay [4] was -0.294 (inactive); in assay [6] it was 0.00517 (inactive). In assay [5], the NADPH fluorescence slope is -3e-05 (inactive).

For `CCOC(=O)c1[nH]c2ccc(C)cc2c1N=C(C)N(C)C`, the cell count in assay [1] came to 579. The inhibition in assay [1] is 5.2% (inactive); in assay [3], -27.2% (inactive); in assay [7] it was 20.7% (inactive); in assay [8] it was 21.2% (inactive). In assay [2], the inhibition of aggregation is -6.9% (inactive). Also, the figures for the nuclei count in assay [2] and in assay [3] were 100% and 108%, respectively. The fluorescence slope in assay [4] was -0.563 (inactive); in assay [6], 0.00488 (inactive). In addition, the NADPH fluorescence slope in assay [5] is -6e-05 (inactive).

For `CC1(C)CC(=O)c2c(O)cc(O)cc2O1`, the cell count in assay [1] is 652. Also, the inhibition in assay [1] was -15.6% (inactive); in assay [3], -55.7% (inactive); in assay [7], 5.4% (inactive); in assay [8], -1.77% (inactive). Moreover, the inhibition of aggregation in assay [2] was -5.4% (inactive). The nuclei count in assay [2] was 83.3%; in assay [3], 99.8%. Further, the fluorescence slope was -0.482 (inactive) in assay [4] and 0.00586 (inactive) in assay [6]. The NADPH fluorescence slope in assay [5] was -4.2e-05 (inactive).

For `CCN(C(=O)c1c(-c2ccccc2)noc1C)c1ccccc1`, in assay [1], the cell count stood at 600. In addition, the inhibition in assay [1] is 1% (inactive); in assay [3], -39.7% (inactive); in assay [7] it was 22.5% (inactive); in assay [8], 22.7% (inactive). For the same compound, the inhibition of aggregation in assay [2] was 1.1% (inactive). The nuclei count in assay [2] worked out at 106%; in assay [3] it was 95.6%. Besides, the fluorescence slope in assay [4] is -0.534 (inactive); in assay [6], 0.00432 (inactive). The NADPH fluorescence slope in assay [5] was -1.1e-05 (inactive).

For the compound `Cc1ccc(-c2nnn(CC(=O)N(CC3CCCO3)C(C(=O)NC(C)(C)C)c3ccc(F)cc3)n2)o1` (centres undefined), the cell count in assay [1] amounted to 415. Moreover, the inhibition was 5.7% (inactive) in assay [1], -64% (inactive) in assay [3], 9.86% (inactive) in assay [7] and 15.3% (inactive) in assay [8]. In addition, the inhibition of aggregation in assay [2] was 3.4% (inactive). Further, the nuclei count in assay [2] came to 112%; in assay [3], 118%. Moreover, the fluorescence slope is -0.563 (inactive) in assay [4] and 0.00486 (inactive) in assay [6]. Besides, in assay [5], the NADPH fluorescence slope was -3.8e-05 (inactive).

Regarding `CS(=O)(=O)N1CCN(C(=O)c2ccc(-c3ccccc3)cc2)CC1`, the cell count in assay [1] was found to be 481. For the same compound, the inhibition in assay [1] was 4% (inactive); in assay [3] it was -287% (inactive); in assay [7], 18.4% (inactive); in assay [8] it was 22.5% (inactive). For the same compound, in assay [2], the inhibition of aggregation was -11% (inactive). For the same compound, the nuclei count in assay [2] worked out at 108%; in assay [3], 128%. The fluorescence slope in assay [4] was -0.541 (inactive); in assay [6], 0.00648 (inactive). Also, the NADPH fluorescence slope in assay [5] is -5.8e-05 (inactive).
